Measured values from ChEMBL document CHEMBL1127600, “Mercaptoacyl amino acid inhibitors of atriopeptidase. 1. Structure-activity relationship studies of methionine and S-alkylcysteine derivatives” (J Med Chem, 1994).

How the values were obtained:
[1] = target: T1, Neprilysin (Oryctolagus cuniculus, UniProt P08049); assay: In vitro inhibitory activity against neutral endopeptidase (NEP)
T1 sequence (P08049 whole entry): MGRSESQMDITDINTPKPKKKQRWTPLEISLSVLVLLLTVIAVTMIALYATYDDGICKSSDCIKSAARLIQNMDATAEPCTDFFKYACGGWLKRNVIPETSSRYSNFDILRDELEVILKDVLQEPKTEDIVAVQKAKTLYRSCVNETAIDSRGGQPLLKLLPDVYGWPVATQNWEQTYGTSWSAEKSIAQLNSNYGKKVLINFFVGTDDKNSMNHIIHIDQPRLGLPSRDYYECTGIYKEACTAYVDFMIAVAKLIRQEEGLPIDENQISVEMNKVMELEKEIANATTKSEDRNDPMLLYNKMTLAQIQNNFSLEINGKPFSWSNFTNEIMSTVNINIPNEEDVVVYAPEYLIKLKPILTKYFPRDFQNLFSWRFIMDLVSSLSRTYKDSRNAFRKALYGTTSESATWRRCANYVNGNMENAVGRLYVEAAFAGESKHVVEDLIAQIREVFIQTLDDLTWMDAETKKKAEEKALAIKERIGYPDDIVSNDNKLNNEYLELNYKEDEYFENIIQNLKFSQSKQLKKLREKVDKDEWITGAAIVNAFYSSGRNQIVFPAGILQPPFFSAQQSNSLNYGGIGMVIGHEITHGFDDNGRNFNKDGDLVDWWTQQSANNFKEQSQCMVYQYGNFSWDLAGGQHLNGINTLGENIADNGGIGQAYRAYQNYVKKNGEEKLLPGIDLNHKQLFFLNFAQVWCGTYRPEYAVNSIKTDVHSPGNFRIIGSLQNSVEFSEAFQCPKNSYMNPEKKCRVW
Summary of the method: (§1)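 Purified rabbit kidney NEP (EC 24.11) was the enzyme source, with [³H]Leu-enkephalin as the substrate.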

[2] = tested on: Rattus norvegicus; assay: Tested for in vivo Antihypertensive activity in DOCA rat by giving peroral dose of 10 mg/kg; assay type: functional; settings: route oral
Summary of the method: (§2)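 Male Sprague-Dawley rats (100–150 g) had DOCA-Na hypertension induced and were used 17–21 days later if mean BP was >150 mmHg. Rats were not fasted. Mean BP was recorded after 90-min equilibration. Dosing was sc in TRIS buffer (2 mL/kg) or po in 0.4% aqueous methylcellulose (4 mL/kg). The maximum BP fall over 4 h versus vehicle controls was taken, averaged over four or more animals.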

[3] = tested on: Rattus norvegicus; assay: Tested for in vivo Antihypertensive activity in DOCA rat by giving subcutaneous dose of 3 mg/kg; assay type: functional; summary of the method: as §2
[4] = tested on: Rattus norvegicus; assay: In vivo potentiation of ANF induced hypotension in rat, following subcutaneous dose of 30 mg/kg; assay type: functional
Summary of the method: (§3)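 Conscious male SHR (270–300 g) had caudal artery and jugular vein cannulae placed under ether. After at least 90 min of stabilization, ANF 103-125 or 99-126 was given as an iv bolus at a submaximal dose. 60–90 min later, drug or vehicle (0.2% aqueous methylcellulose with 20% Tris-HCl) was given sc. ANF was repeated 15 min after dosing, and the response was compared with vehicle controls. Values are means of four or more animals.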

[5] = tested on: Rattus norvegicus; assay: Tested for in vivo Antihypertensive activity in DOCA rat by giving peroral dose of 3 mg/Kg; assay type: functional; summary of the method: as §2
[6] = tested on: Rattus norvegicus; assay: Tested for in vivo Antihypertensive activity in DOCA rat by giving subcutaneous dose of 30 mg/kg; assay type: functional; summary of the method: as §2
[7] = tested on: Rattus norvegicus; assay: In vivo potentiation of ANF Induced Hypotension in rat was determined by giving peroral dose of 10 mg/kg; assay type: functional; settings: route oral
[8] = tested on: Rattus norvegicus; assay: In vivo potentiation of ANF Induced Hypotension in rat was determined by giving peroral dose of 3 mg/kg; assay type: functional; settings: route oral
[9] = tested on: Rattus norvegicus; assay: Tested for in vivo Antihypertensive activity in DOCA rat by giving peroral dose of 30 mg/kg; assay type: functional; settings: route oral; summary of the method: as §2
[10] = target: T1, Neprilysin; assay: Ttested for its inhibitory activity against neutral endopeptidase (NEP); summary of the method: as §1
[11] = tested on: Rattus norvegicus; assay: In vivo potentiation of ANF Induced Hypotension in rat was determined by giving subcutaneous dose of 10 mg/kg; assay type: functional; summary of the method: as §3
[12] = tested on: Rattus norvegicus; assay: Tested for in vivo Antihypertensive activity in DOCA rat by giving subcutaneous dose of 10 mg/kg; assay type: functional; summary of the method: as §2
[13] = target: T2, Angiotensin-converting enzyme (Oryctolagus cuniculus, UniProt P12822); assay: Tested in vitro for its inhibitory activity against angiotensin converting enzyme
T2 sequence (P12822 whole entry): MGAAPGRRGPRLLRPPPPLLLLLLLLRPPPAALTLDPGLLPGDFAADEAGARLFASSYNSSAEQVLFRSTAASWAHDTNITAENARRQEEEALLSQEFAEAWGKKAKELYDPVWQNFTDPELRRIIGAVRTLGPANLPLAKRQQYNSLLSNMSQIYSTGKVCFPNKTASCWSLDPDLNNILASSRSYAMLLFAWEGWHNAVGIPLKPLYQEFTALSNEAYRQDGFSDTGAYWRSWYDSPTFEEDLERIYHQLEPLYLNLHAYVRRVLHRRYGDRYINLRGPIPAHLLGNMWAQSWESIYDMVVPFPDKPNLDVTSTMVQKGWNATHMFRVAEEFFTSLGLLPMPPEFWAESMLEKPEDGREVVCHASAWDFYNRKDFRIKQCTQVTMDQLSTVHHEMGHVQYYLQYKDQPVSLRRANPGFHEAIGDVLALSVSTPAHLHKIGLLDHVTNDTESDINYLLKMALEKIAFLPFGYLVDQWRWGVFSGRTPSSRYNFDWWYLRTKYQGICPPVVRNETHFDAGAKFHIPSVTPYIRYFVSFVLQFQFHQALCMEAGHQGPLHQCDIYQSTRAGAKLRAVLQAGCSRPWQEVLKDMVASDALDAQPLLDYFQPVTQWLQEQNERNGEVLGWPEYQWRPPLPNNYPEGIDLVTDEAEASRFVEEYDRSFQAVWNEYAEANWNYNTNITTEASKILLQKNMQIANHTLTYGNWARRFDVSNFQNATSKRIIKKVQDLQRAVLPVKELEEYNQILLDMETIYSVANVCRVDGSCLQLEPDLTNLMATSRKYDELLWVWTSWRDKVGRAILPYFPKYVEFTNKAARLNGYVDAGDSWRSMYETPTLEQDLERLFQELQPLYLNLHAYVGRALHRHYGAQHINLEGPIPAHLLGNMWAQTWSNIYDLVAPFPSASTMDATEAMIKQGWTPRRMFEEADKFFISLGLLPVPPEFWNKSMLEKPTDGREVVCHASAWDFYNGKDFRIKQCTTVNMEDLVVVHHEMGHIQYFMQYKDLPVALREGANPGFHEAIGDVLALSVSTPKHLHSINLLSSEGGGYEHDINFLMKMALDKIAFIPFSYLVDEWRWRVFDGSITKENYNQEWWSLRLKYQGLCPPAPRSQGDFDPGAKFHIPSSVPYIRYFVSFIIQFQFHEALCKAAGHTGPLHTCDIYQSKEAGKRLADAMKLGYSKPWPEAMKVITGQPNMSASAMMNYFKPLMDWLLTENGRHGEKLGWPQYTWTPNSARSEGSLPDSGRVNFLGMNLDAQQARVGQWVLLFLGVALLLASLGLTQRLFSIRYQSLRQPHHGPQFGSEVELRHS

[14] = tested on: Rattus norvegicus; assay: Tested for in vivo Antihypertensive activity in DOCA rat by giving peroral dose of 1 mg/Kg; assay type: functional; summary of the method: as §2
[15] = tested on: Rattus norvegicus; assay: Tested for in vivo Antihypertensive activity in DOCA rat by giving subcutaneous dose of 1 mg/kg; assay type: functional; summary of the method: as §2
[16] = tested on: Rattus norvegicus; assay: Ttested for in vivo Antihypertensive activity in DOCA rat by giving subcutaneous dose of 0.1 mg/kg; assay type: functional; summary of the method: as §2
[17] = tested on: Rattus norvegicus; assay: Tested for in vivo Antihypertensive activity in DOCA rat by giving peroral dose of 3 mg/kg; assay type: functional; settings: route oral
Summary of the method: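 Male Sprague-Dawley rats (100–150 g at preparation) made DOCA-Na hypertensive, used 17–21 days after induction if mean BP >150 mmHg, nonfasted. Drug given orally as solution or suspension in 0.4% aqueous methylcellulose (4 mL/kg). Mean BP recorded after 90-min equilibration. Value is maximum BP fall over 4 h versus vehicle-treated controls, averaged over four or more animals.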

[18] = tested on: Rattus norvegicus; assay: In vivo potentiation of ANF Induced Hypotension in rat was determined by giving subcutaneous dose of 90 mg/kg ANF; assay type: functional
[19] = tested on: Rattus norvegicus; assay: Tested for in vivo Antihypertensive activity in DOCA rat by giving peroral dose of 1 mg/kg; assay type: functional; settings: route oral; summary of the method: as §2

| IC50 [1] | IC50 [13] | Structure (SMILES) | Delta blood pressure [4] | Delta blood pressure [6] | also measured |
| --- | --- | --- | --- | --- | --- |
| > 300 nM |  | Cc1ccc(CSC[C@@H](NC(=O)[C@H](CS)Cc2ccccc2)C(N)=O)cc1 | 17 mmHg |  | Delta blood pressure [2]: 46 mmHg; Delta blood pressure [3]: 17 mmHg |
|  |  | CSCC[C@@H](NC(=O)[C@@H](CSC(C)=O)Cc1ccccc1)C(N)=O | 23 mmHg |  | Delta blood pressure [5]: 39 mmHg |
|  |  | CSCC[C@@H](NC(=O)[C@H](CSC(=O)c1ccccc1)Cc1ccccc1)C(N)=O |  | 0 mmHg | Delta blood pressure [7]: 52 mmHg; Delta blood pressure [8]: 19 mmHg |
|  |  | COc1ccc(CSC[C@@H](NC(=O)[C@H](CS)Cc2ccccc2)C(=O)O)cc1 | 23 mmHg |  | Delta blood pressure [9]: 0 mmHg; IC50 [10]: 17 nM |
|  |  | CC(=O)SC[C@H](Cc1ccccc1)C(=O)N[C@H](CSCc1ccc(C)cc1)C(N)=O |  |  | Delta blood pressure [2]: 0 mmHg; Delta blood pressure [11]: 0 mmHg |
|  |  | CSCC[C@@H](NC(=O)C(CSC(C)=O)Cc1ccccc1)C(=O)N1CCCCC1 (stereo partly specified) | 38 mmHg |  | Delta blood pressure [3]: 3 mmHg; Delta blood pressure [12]: 32 mmHg |
| 7 nM | 100 nM | CSCC[C@@H](NC(=O)[C@@H](CS)Cc1ccccc1C)C(=O)O |  |  | Delta blood pressure [3]: 43 mmHg; Delta blood pressure [14]: 24 mmHg |
| 11 nM | 19 nM | Cc1ccc(CSC[C@@H](NC(=O)[C@@H](CS)Cc2ccccc2)C(=O)O)cc1 | 48 mmHg | 17 mmHg |  |
| 4 nM | 120 nM | CSCC[C@@H](NC(=O)C(CS)Cc1ccccc1)C(=O)O (stereo partly specified) | 25 mmHg | 42 mmHg | Delta blood pressure [9]: 18 mmHg |
| 2.4 nM | 28 nM | CCSC[C@@H](NC(=O)[C@@H](CS)Cc1ccccc1)C(=O)O | 19 mmHg |  | Delta blood pressure [2]: 61 mmHg; Delta blood pressure [15]: 22 mmHg; Delta blood pressure [16]: 21 mmHg |
| 46 nM | 58 nM | C[C@H](CS)C(=O)N[C@H](CSCc1ccccc1)C(=O)O | 19 mmHg | 0 mmHg |  |
| > 300 nM | > 1000 nM | CSCC[C@@H](NC(=O)[C@H](CS)CCc1ccccc1)C(=O)O |  |  | Delta blood pressure [17]: 6 mmHg |
| 32 nM | > 1000 nM | O=C(N[C@H](CSCc1ccccc1)C(=O)O)[C@H](CS)Cc1ccccc1 |  | 55 mmHg | Delta blood pressure [18]: 45 mmHg; Delta blood pressure [12]: 21 mmHg |
|  |  | CC(=O)SC[C@H](Cc1ccccc1)C(=O)N[C@H](CSCc1ccc(C)cc1)C(=O)O |  |  | Delta blood pressure [7]: 20 mmHg |
| 2 nM | > 1000 nM | Cc1ccc(CSC[C@@H](NC(=O)[C@@H](CS)Cc2cccc3ccccc23)C(=O)O)cc1 | 0 mmHg |  | Delta blood pressure [2]: 8 mmHg; Delta blood pressure [9]: 33 mmHg; Delta blood pressure [15]: 47 mmHg; Delta blood pressure [3]: 26 mmHg |
|  |  | CC(=O)SC[C@@H](Cc1ccccc1)C(=O)N[C@H](CSCc1ccc(C)cc1)C(=O)O |  | 48 mmHg | Delta blood pressure [11]: 42 mmHg |
| 9 nM | 24 nM | O=C(N[C@H](CSCc1ccccc1)C(=O)O)[C@@H](CS)Cc1ccccc1 |  | 30 mmHg | Delta blood pressure ([4]; 30 mg/kg): 35 mmHg; Delta blood pressure [12]: 17 mmHg |
| > 300 nM | 250 nM | CCOC(=O)[C@@H](CCSC)NC(=O)[C@@H](CSC(C)=O)Cc1ccccc1C | 36 mmHg |  | Delta blood pressure [2]: 70 mmHg; Delta blood pressure [19]: 27 mmHg; Delta blood pressure [5]: 48 mmHg |
|  |  | Cc1ccc(CSC[C@@H](NC(=O)[C@@H](CS)Cc2ccccc2)C(=O)O)cc1C | 23 mmHg |  | IC50 [10]: 370 nM |
| 20 nM | 1200 nM | Cc1ccc(CSC[C@@H](NC(=O)[C@H](CS)Cc2ccccc2)C(=O)O)cc1 | 48 mmHg | 33 mmHg | Delta blood pressure [9]: 28 mmHg |
